Results: PMC5973995 (Clinical Pharmacokinetics, 2017)
Where two headings read alike, the source gives them in different places.

Tests used:
[1] = assay type: in vivo, human; settings: for AUC(0-inf) / AUC(0-t) / Cmax / Tmax / Vd/F / half-life: both, human, plasma, po; for CL/F: healthy subjects, mean (% CV)
Outline: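 Healthy subjects given a single oral dose; plasma parameters derived by non-compartmental analysis of pooled phase I data. Reported as mean and % coefficient of variation, except Tmax as median (minimum–maximum). AUC taken both to infinity and to the last quantifiable concentration. CL/F is total clearance, and Vz/F is the terminal-phase apparent volume after extravascular dosing.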

[2] = assay type: in vivo, human; settings: for AUC(0-t) / Tmax / Vd/F / half-life: both, human, plasma, oral; for AI (accumulation index = AUC(0–tau) at steady state/AUC(0–24) day 1) / CL/F / C max: healthy subjects, mean (% CV); for C max: steady state
[3] = Mass balance, single oral dose of 50 mg 14C-labeled vortioxetine; assay type: in vivo, human; settings: single oral dose 50 mg 14C-labeled; data on file
[4] = Effect of sex, age and race/ethnicity on pharmacokinetics; assay type: in vivo, human
[5] = target: T1, CYP2A6 (Homo sapiens, UniProt P11509); experiment: In-vitro CYP inhibition in pooled human liver microsomes; assay type: in vitro ADME; settings: data on file
T1 sequence (P11509 1-494): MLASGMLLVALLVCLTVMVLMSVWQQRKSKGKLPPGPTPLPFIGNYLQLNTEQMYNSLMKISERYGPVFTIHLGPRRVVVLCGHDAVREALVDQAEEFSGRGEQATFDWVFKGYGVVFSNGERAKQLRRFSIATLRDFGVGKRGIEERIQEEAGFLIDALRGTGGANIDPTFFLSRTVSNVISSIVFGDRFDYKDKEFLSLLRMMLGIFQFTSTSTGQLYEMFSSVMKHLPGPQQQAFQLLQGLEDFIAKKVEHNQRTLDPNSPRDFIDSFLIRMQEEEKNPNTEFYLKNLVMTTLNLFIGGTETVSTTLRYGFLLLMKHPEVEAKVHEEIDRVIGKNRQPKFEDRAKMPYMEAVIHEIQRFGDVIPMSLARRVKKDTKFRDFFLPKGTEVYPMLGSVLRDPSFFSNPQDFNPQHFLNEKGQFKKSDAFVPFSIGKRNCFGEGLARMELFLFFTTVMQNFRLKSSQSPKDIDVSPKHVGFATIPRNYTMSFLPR

[6] = target: CYP2E1 (Homo sapiens, UniProt P05181); experiment: as above; assay type: in vitro ADME; settings: data on file
CYP2E1, sequence (P05181 whole entry): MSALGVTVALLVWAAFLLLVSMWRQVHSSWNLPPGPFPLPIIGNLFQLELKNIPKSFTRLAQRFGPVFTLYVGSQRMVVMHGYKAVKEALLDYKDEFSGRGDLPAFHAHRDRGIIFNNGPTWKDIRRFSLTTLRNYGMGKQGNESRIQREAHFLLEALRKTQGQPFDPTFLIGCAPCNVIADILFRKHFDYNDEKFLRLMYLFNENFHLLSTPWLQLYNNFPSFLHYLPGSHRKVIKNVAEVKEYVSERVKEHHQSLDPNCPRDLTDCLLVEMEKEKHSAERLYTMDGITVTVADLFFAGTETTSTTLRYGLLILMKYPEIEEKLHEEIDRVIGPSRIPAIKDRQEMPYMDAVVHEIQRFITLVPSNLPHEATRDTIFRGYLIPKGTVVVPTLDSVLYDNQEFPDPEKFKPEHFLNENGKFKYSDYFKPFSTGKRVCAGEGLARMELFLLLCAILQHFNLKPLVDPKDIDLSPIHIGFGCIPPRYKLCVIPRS

[7] = target: CYP2C9 (Homo sapiens, UniProt P11712); experiment: as above; assay type: in vitro ADME
CYP2C9, sequence (P11712 whole entry): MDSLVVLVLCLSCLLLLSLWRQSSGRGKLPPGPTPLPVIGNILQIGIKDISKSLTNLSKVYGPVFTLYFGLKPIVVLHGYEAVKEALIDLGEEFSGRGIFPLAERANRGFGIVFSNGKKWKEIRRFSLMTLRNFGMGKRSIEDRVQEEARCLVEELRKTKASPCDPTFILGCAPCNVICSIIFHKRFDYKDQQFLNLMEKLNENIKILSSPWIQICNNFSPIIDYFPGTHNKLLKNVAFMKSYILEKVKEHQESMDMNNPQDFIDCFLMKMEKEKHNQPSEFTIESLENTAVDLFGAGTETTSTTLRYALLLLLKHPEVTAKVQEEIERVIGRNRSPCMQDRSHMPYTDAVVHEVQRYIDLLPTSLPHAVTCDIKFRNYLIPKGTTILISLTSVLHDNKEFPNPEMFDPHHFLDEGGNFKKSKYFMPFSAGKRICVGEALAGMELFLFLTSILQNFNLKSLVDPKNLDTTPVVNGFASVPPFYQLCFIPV

[8] = Tolerability / adverse events in phase I studies; assay type: in vivo, human; settings: phase I data grouped by CYP2D6-predicted phenotypes
[9] = cited from earlier work
[10] = cited from earlier work; remark: listed apart in the source
[11] = cited from earlier work; remark: listed apart in the source
[12] = cited from earlier work; remark: listed apart in the source
[13] = cited from earlier work; remark: listed apart in the source
[14] = system: 5-HT1D receptor; settings: in vitro; cited from earlier work
[15] = cited from earlier work; remark: listed apart in the source
[16] = multiple doses of 2.5, 5, and 20 mg, male, data on file
[17] = 10 mg daily for 14 days (Fig. 2)
[18] = single dose 10 mg, 65–85 vs 18–45 years
[19] = single dose, 24 male vs 24 female
[20] = mild-to-moderate hepatic impairment, single dose 10 mg (Fig. 2)
[21] = severe hepatic impairment, single dose 5 mg

Br.Cc1ccc(Sc2ccccc2N2CCNCC2)c(C)c1 [vortioxetine, 1-[2-(2,4-dimethyl-phenylsulfanyl)-phenyl]-piperazine, hydrobromide]
time to reach maximum observed plasma concentration ([1]; after single or multiple dosing (Tables 1, 2)): 7 to 11 h | AUC(0-inf) ([1]; 5 mg): 188 ng·h/mL | AUC(0-t) ([1]; 5 mg): 157 ng·h/mL | Cmax ([1]; 5 mg): 1.87 ng/mL | Tmax ([1]; 5 mg): 11 h | Vd/F ([1]; 5 mg): 2740 L | half-life ([1]; 5 mg): 69.4 h | AUC(0-inf) ([1]; 10 mg): 273 ng·h/mL | AUC(0-t) ([1]; 10 mg): 255 ng·h/mL | Cmax ([1]; 10 mg): 4.6 ng/mL | Tmax ([1]; 10 mg): 8 h | Vd/F ([1]; 10 mg): 2770 L | half-life ([1]; 10 mg): 60.6 h | AUC(0-inf) ([1]; 20 mg): 646 ng·h/mL | AUC(0-t) ([1]; 20 mg): 561 ng·h/mL | Cmax ([1]; 20 mg): 8.11 ng/mL | Tmax ([1]; 20 mg): 10 h | Vd/F ([1]; 20 mg): 3290 L | half-life ([1]; 20 mg): 64.3 h | estimated total clearance (CL/F) ([1]; oral, single or multiple doses (Tables 1, 2)): 30 to 41 L/h | CL/F ([1]; single oral dose 5 mg): 29.62 (35) L/h | CL/F ([1]; single oral dose 10 mg): 40.52 (40) L/h | CL/F ([1]; single oral dose 20 mg): 41.47 (60) L/h | AUC(0-t) ([2]; 5 mg): 175 ng·h/mL | Tmax ([2]; 5 mg): 7 h | Vd/F ([2]; 5 mg): 2500 L | half-life ([2]; 5 mg): 60 h | AUC(0-t) ([2]; 10 mg): 344 ng·h/mL | Tmax ([2]; 10 mg): 8 h | Vd/F ([2]; 10 mg): 3290 L | half-life ([2]; 10 mg): 58.8 h | AUC(0-t) ([2]; 20 mg): 646 ng·h/mL | Tmax ([2]; 20 mg): 8 h | Vd/F ([2]; 20 mg): 3370 L | half-life ([2]; 20 mg): 64.2 h | AI (accumulation index = AUC(0–tau) at steady state/AUC(0–24) day 1) ([2]; multiple doses 5 mg): 5.17 (27) | CL/F ([2]; multiple doses 5 mg): 32.96 (33) L/h | C max ([2]; multiple doses 5 mg): 8.69 (42) ng/mL | AI (accumulation index = AUC(0–tau) at steady state/AUC(0–24) day 1) ([2]; multiple doses 10 mg): 4.87 (34) | CL/F ([2]; multiple doses 10 mg): 38.27 (60) L/h | C max ([2]; multiple doses 10 mg): 17.92 (44) ng/mL | AI (accumulation index = AUC(0–tau) at steady state/AUC(0–24) day 1) ([2]; multiple doses 20 mg): 5.68 (38) | CL/F ([2]; multiple doses 20 mg): 40.11 (47) L/h | C max ([2]; multiple doses 20 mg): 33.03 (38) ng/mL | accumulation index (AUC(0–24) ratio steady state / single dose) ([2]; multiple doses of 5–20 mg (Table 2)): 5–6 | red blood cell distribution [3]: negligible | AUC(0–24) higher in elderly than young subjects ([4]; multiple 10-mg doses (Fig. 2)): 27% | C max higher in elderly than young subjects ([4]; multiple 10-mg doses (Fig. 2)): 23% | AUC(0–24) higher in female than male subjects ([4]; multiple doses (Fig. 2)): 27% | C max higher in female than male subjects ([4]; multiple doses (Fig. 2)): 24% | AUC(0–24) higher in Japanese than white participants [4, 16]: 8% | C max higher in Japanese than white participants [4, 16]: 9% | inhibitory in-vitro effect on CYP2A6 [5]: no inhibitory in-vitro effect | inhibitory in-vitro effect on CYP2E1 [6]: no inhibitory in-vitro effect | ratio of maximum plasma concentration of inhibitor (I) and Ki ([7]; CYP2C9, much smaller than): smaller than 0.1 | inhibitory effect on CYP2C9 ([7]; pooled human liver microsomes, CYP isozyme-specific probe substrates, data on file): inhibitory effect | overall incidence of adverse events, CYP2D6 PMs vs non-PMs [8]: no clinically relevant differences | effect of food (high-fat meal) on PK parameters ([9]; fed vs fasting): No food effect | 90% CIs for AUC(0–t) or AUC(0–inf) and C max ratios (fed to fasting) ([9]; high-fat meal, within bioequivalence range): 80–125% | AUC(0–24) higher in black than white volunteers [10, 17]: 25% | C max higher in black than white volunteers [10, 17]: 33% | AUC(0–t) higher in elderly than young subjects [10, 18]: 4% | C max lower in elderly than young subjects [10, 18]: 11% | AUC(0–t) higher in female than male subjects [10, 19]: 18% | C max higher in female than male subjects [10, 19]: 16% | fraction of unbound parent drug, hepatically impaired vs healthy [11]: no differences | AUC(0–t) lower than healthy cohorts [11, 20]: up to 9% | C max lower than healthy cohorts [11, 20]: up to 16% | AUC(0–t) higher than healthy controls [11, 21]: 10% | C max lower than healthy controls [11, 21]: 24% | effect on neuropsychologic tests of cognitive domains with diazepam ([12]; co-administration with diazepam): did not have a statistically significant effect | effect on mental and motor impairment effects of alcohol ([12]; computerized neuropsychologic tests): did not increase | arachidonic acid-, adenosine diphosphate-, or collagen-induced platelet aggregation ([13]; vortioxetine 10 mg added to aspirin 150 mg): did not change | International Normalized Ratio or prothrombin times between groups ([13]; vortioxetine 10 mg with stable warfarin doses (1–10 mg), day 14): no difference | action at 5-HT1D receptor [14]: antagonist | tolerability regardless of degree of renal or hepatic impairment [15]: well tolerated | tolerability of combination ([15]; rifampin 600 mg daily with vortioxetine 20 mg): well tolerated
